Results taken from ChEMBL document CHEMBL4513216, “Probing the Open Global Health Chemical Diversity Library for Multistage-Active Starting Points for Next-Generation Antimalarials” (ACS Infect Dis, 2020).

Assay: Toxicity liver stage against HepG2, at 10uM
Assay type: cell-based
Design: test concentration 10 uM, cell line HepG2-A16-CD81EGFP
Details: human, HepG2-A16-CD81EGFP cells; read-out: INHIBITION
Method in brief: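 Uninfected HepG2-A16-CD81EGFP cells, 3 × 10^3 per well, 1536-well, plated on prespotted compound at 10 μM final, parasite-free screening media added to match infected plates; puromycin 10 μM positive, DMSO 0.5% negative; run in parallel with 48 h PbLuc assay at 37 °C, 5% CO2; viability by CellTiter-Glo luminescence, normalized to controls.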

Structure (SMILES): COc1ccc2c(c1)nc1n2[C@@H](CNCc2ncccc2C)COC1
- cytotoxicity at 10 µM: 3.1%

Structure (SMILES): Cc1ccc(NC(=O)Nc2c[nH]c(=O)[nH]c2=O)c(C)c1
- cytotoxicity at 10 µM: 18.2%

Structure (SMILES): COC(=O)[C@H](C)NC(=O)Cn1ccc2ccc(F)cc21
- cytotoxicity at 10 µM: -0.112%

Structure (SMILES): O=c1c(NCc2ccncc2)c(NCC(O)CN2CCOCC2)c1=O (stereo not drawn)
- cytotoxicity at 10 µM: -44%

Structure (SMILES): O=c1cc2c(nn1CN1CCSCC1)CCC2
- cytotoxicity at 10 µM: -4.86%

Structure (SMILES): CC(C)n1ccc2c(C(=O)NC3CN4CCC3CC4)cccc21 (stereo not drawn)
- cytotoxicity at 10 µM: -54.2%

Structure (SMILES): Cn1cccc1C(O)CNS(=O)(=O)c1ccccc1F (stereo not drawn)
- cytotoxicity at 10 µM: -14.6%

Structure (SMILES): Cn1nc(N2CCCC(C(=O)Nc3nc4ccccc4[nH]3)C2)ccc1=O (stereo not drawn)
- cytotoxicity at 10 µM: 1.08%

Structure (SMILES): O=c1[nH]nc2c(S(=O)(=O)N3CCCCC3)cccn12
- cytotoxicity at 10 µM: 2.41%

Structure (SMILES): O=S(=O)(c1ccc(F)cc1)n1cc(Cl)cn1
- cytotoxicity at 10 µM: 0.0667%

Structure (SMILES): Cc1cc(-c2cnc(N3CCSCC3)nc2C(C)C)on1
- cytotoxicity at 10 µM: 16.8%

Structure (SMILES): CC(=O)Nc1ccc(CN2CCCC(c3cc4ncccc4[nH]3)C2)cc1 (stereo not drawn)
- cytotoxicity at 10 µM: 0.99%

Structure (SMILES): Cc1cc(-c2nccs2)nc(C2CCN(Cc3cccs3)CC2)n1
- cytotoxicity at 10 µM: 6.81%

Structure (SMILES): CCn1nc(C)c(CN(Cc2ccccn2)Cc2ccccc2Cl)c1C
- cytotoxicity at 10 µM: 5.17%

Structure (SMILES): CCOc1c(Br)cc(CNC(C)c2nnc3n2CCC3)cc1OC (stereo not drawn)
- cytotoxicity at 10 µM: -40.9%

Structure (SMILES): O=C(NCc1ccc(C(=O)O)o1)c1ccc(F)cc1
- cytotoxicity at 10 µM: 13.2%

Structure (SMILES): COCCCS(=O)(=O)N1CCN(Cc2cccn2C)CC1
- cytotoxicity at 10 µM: -9.53%

Structure (SMILES): Cc1cc(N(C)C)nc(N2CCn3c(C)nnc3C2)n1
- cytotoxicity at 10 µM: -5.14%

Structure (SMILES): CC(C)(C)c1cn2c(n1)C(CNCc1cnn3ccccc13)CCC2 (stereo not drawn)
- cytotoxicity at 10 µM: -13.4%

Structure (SMILES): CCN(C)Cc1cccc(CNC(=O)NCCc2ccccn2)c1
- cytotoxicity at 10 µM: 2.8%

Structure (SMILES): CN(Cc1cc(Br)cn1C)C(=O)Cc1cccc(O)c1
- cytotoxicity at 10 µM: -4.99%

Structure (SMILES): O=C(CCC1CCCO1)NCCCO (stereo not drawn)
- cytotoxicity at 10 µM: 11.2%

Structure (SMILES): CCN(CC1COc2ccccc2O1)C(=O)C1=NN(C)C(=O)CC1 (stereo not drawn)
- cytotoxicity at 10 µM: -39.6%

Structure (SMILES): CSCC(C)N(C)S(=O)(=O)c1ccc(Cl)cc1C#N (stereo not drawn)
- cytotoxicity at 10 µM: -41.5%

Structure (SMILES): CCCOc1ccc2c(c1)OCC(C(=O)NC(C)Cn1ccnc1)=C2 (stereo not drawn)
- cytotoxicity at 10 µM: -4.03%

Structure (SMILES): COC(=O)C(CNC(=O)Nc1nncs1)Cc1ccc(O)cc1 (stereo not drawn)
- cytotoxicity at 10 µM: 16.9%

Structure (SMILES): CC(Nc1nc2c(cnn2C)c(=O)[nH]1)c1ccc2c(c1)CCCC2 (stereo not drawn)
- cytotoxicity at 10 µM: 9.62%

Structure (SMILES): Cc1ccccc1CCCN(Cc1ccccn1)S(C)(=O)=O
- cytotoxicity at 10 µM: 9.53%

Structure (SMILES): O=C(C1SCCc2ccccc21)N1CCC(O)CC1 (stereo not drawn)
- cytotoxicity at 10 µM: 0.0013%

Structure (SMILES): O=C(NCCCSc1ccc(F)cc1)C1CCc2cn[nH]c2C1 (stereo not drawn)
- cytotoxicity at 10 µM: -3.65%

Structure (SMILES): CN(Cc1ccccc1F)C(C(N)=O)c1ccccc1 (stereo not drawn)
- cytotoxicity at 10 µM: -2.09%

Structure (SMILES): CC(CNC(=O)N1CCNC(=O)CC1)Cc1cccs1 (stereo not drawn)
- cytotoxicity at 10 µM: -5.62%

Structure (SMILES): CCC(CC)C(O)CNC(=O)Nc1cccc(-c2nccn2C)c1 (stereo not drawn)
- cytotoxicity at 10 µM: -1.39%

Structure (SMILES): CCS(=O)(=O)N1CCc2c(cccc2NC(=O)NCCO)C1
- cytotoxicity at 10 µM: -7.47%

Structure (SMILES): O=C(c1ccncc1)N1CCCC1C1CCN(Cc2ccccc2)CC1 (stereo not drawn)
- cytotoxicity at 10 µM: 7.43%

Structure (SMILES): O=C(c1ccoc1)N1CCCC1C1CCN(Cc2ccccc2)CC1 (stereo not drawn)
- cytotoxicity at 10 µM: -10.6%

Structure (SMILES): CC(C)Cc1cc(C(=O)NC(C)C)[nH]n1
- cytotoxicity at 10 µM: 5.67%

Structure (SMILES): Cc1cccc(OC2CCN(c3ccc(C#N)cn3)CC2)n1
- cytotoxicity at 10 µM: 15.5%

Structure (SMILES): COCCN(CCOC)C(=O)NC1CCCCC1
- cytotoxicity at 10 µM: -0.655%

Structure (SMILES): CCc1cc(CNC(=O)NCc2ccc(N3CCCCC3)cc2)on1
- cytotoxicity at 10 µM: 1.27%

Structure (SMILES): CNC(=O)NC(C)c1c(F)cccc1Cl (stereo not drawn)
- cytotoxicity at 10 µM: -6.2%

Structure (SMILES): CCN1CCc2c(cccc2NC(=O)N(C)C2CCSC2)C1 (stereo not drawn)
- cytotoxicity at 10 µM: -49.1%

Structure (SMILES): CN(C)C[C@@H]1C[C@@H]2CN(Cc3nccn3C)CC[C@@H]2N1CC1CC1
- cytotoxicity at 10 µM: -101%

Structure (SMILES): CC(=O)N1CCO[C@@H]2CN(C(=O)NCc3ccccc3)CC[C@@H]2C1
- cytotoxicity at 10 µM: -97.7%

Structure (SMILES): Cc1nc(CO[C@H]2CN(C(=O)c3cccnc3)[C@@H]3COC[C@H]23)cs1
- cytotoxicity at 10 µM: -110%

Structure (SMILES): CN(C)CCN1CCO[C@@H]2CN(C(=O)Cc3ccsc3)CC[C@@H]2C1
- cytotoxicity at 10 µM: -119%

Structure (SMILES): Cc1ccc(CN2CCn3c(CNS(C)(=O)=O)nnc3C2)s1
- cytotoxicity at 10 µM: -67.7%

Structure (SMILES): Cc1ccc(C(=O)N2CC[C@@]3(C[C@@H](NS(C)(=O)=O)CCO3)C2)s1
- cytotoxicity at 10 µM: -73.9%

Structure (SMILES): CC(C)CN1Cc2c(C(=O)NC3CC3)ncn2-c2ccccc2S1(=O)=O
- cytotoxicity at 10 µM: -77.6%

Structure (SMILES): Cc1cccc(CN2CCn3c(C(=O)N(C)C)cnc3C2)c1
- cytotoxicity at 10 µM: -69.5%

Structure (SMILES): Fc1cnc(NCC2Cn3nnc(-c4ccccc4)c3CO2)nc1 (stereo not drawn)
- cytotoxicity at 10 µM: -64.7%

Structure (SMILES): CCOCC1CN(C(=O)Cc2ccccn2)Cc2cn(C)nc21 (stereo not drawn)
- cytotoxicity at 10 µM: 1.86%

Structure (SMILES): CC(=O)N1CCC2(CCN(C(=O)c3ccc(Cl)c(C(F)(F)F)c3)CC2)C1
- cytotoxicity at 10 µM: -4.48%

Structure (SMILES): COCc1noc(CN2CCCCC2CCc2cccs2)n1 (stereo not drawn)
- cytotoxicity at 10 µM: 0.642%

Structure (SMILES): Cc1ccc(-c2ccnc(NC(c3ncccc3C)C3CC3)n2)c(C)n1 (stereo not drawn)
- cytotoxicity at 10 µM: 0.656%

Structure (SMILES): CC(c1ccon1)N(C)S(=O)(=O)NCc1ccccc1 (stereo not drawn)
- cytotoxicity at 10 µM: -0.174%

Structure (SMILES): CCN(CC)C(=O)c1ccc(Cl)c(NC(=O)c2cnc(C)cn2)c1
- cytotoxicity at 10 µM: -0.273%

Structure (SMILES): Cc1ccc(CN2CCN(C3CCCC3)CC2CCO)o1 (stereo not drawn)
- cytotoxicity at 10 µM: -6.05%

Structure (SMILES): CCc1cc(N(C)Cc2[nH]nc3c2CCC3)nc(N2CCOCC2)n1
- cytotoxicity at 10 µM: 5.51%

Structure (SMILES): CC(C)N1CCCC(C(=O)N(C)CCCc2cnn(C)c2)C1 (stereo not drawn)
- cytotoxicity at 10 µM: -8.03%

Structure (SMILES): COCCN1CCCC2(CCN(Cc3nnc(C4CC4)o3)C2)C1=O (stereo not drawn)
- cytotoxicity at 10 µM: 0.15%

Structure (SMILES): COCc1nc(C2CC2)nn1-c1cc(Cl)ccc1OC
- cytotoxicity at 10 µM: -10.2%

Structure (SMILES): Cc1noc(C(C)C)c1C(=O)NCc1cccc(CN(C)C)c1
- cytotoxicity at 10 µM: -8.23%

Structure (SMILES): CN1CCN(C2CCN(CCOc3cccc(Cl)c3)CC2)C1=O
- cytotoxicity at 10 µM: -2.83%

Structure (SMILES): COc1ccc(-n2ccc(C(=O)NCCN3CCCCCC3)n2)cc1
- cytotoxicity at 10 µM: -3.84%

Structure (SMILES): CC1CCCN(CCNC(=O)c2ccn(-c3cccc(F)c3)n2)C1 (stereo not drawn)
- cytotoxicity at 10 µM: -3.25%

Structure (SMILES): Cc1ccc(CN(C)C(=O)CN2CCCC(Cn3cncn3)C2)cc1 (stereo not drawn)
- cytotoxicity at 10 µM: -6.41%

Structure (SMILES): CCN1CCCC(CNC(=O)C2(c3cc(C)cc(C)c3)CCC2)C1 (stereo not drawn)
- cytotoxicity at 10 µM: -10.7%

Structure (SMILES): O=C(CCc1nccs1)N1CCN(c2ccccn2)CC1
- cytotoxicity at 10 µM: -19.7%

Structure (SMILES): Cc1cc(C)c(CNC(=O)N2CCN(c3cnccn3)CC2)c(=O)[nH]1
- cytotoxicity at 10 µM: -2.58%

Structure (SMILES): CCN1CCN(C2CCN(Cc3noc(C)n3)CC2)C1=O
- cytotoxicity at 10 µM: -8.13%

Structure (SMILES): O=C1CCC(C(=O)NCc2nncn2-c2ccccc2)CN1 (stereo not drawn)
- cytotoxicity at 10 µM: -12.7%

Structure (SMILES): COc1ccc(S(N)(=O)=O)cc1C(=O)N(C)Cc1cc(C)on1
- cytotoxicity at 10 µM: -4.3%

Structure (SMILES): CCC(CO)NCc1ccc(-c2ccccc2)o1 (stereo not drawn)
- cytotoxicity at 10 µM: 4.42%

Structure (SMILES): CN1CCOCC2(CCCN(C(=O)c3ccc(-n4cccc4)cc3)C2)C1 (stereo not drawn)
- cytotoxicity at 10 µM: -98%

Structure (SMILES): O=C(NCc1ccccn1)[C@@]12CCO[C@@H]1CCN(Cc1ccccn1)C2
- cytotoxicity at 10 µM: -112%

Structure (SMILES): Cc1cccc(CN2CCC3(CCCN(CC(=O)N(C)C)C3)C2)n1 (stereo not drawn)
- cytotoxicity at 10 µM: -101%

Structure (SMILES): COCCN1CCN(c2ccc(C)nn2)Cc2ccc(C)nc21
- cytotoxicity at 10 µM: -104%

Structure (SMILES): Cc1nc(CN2CCCn3c(nc(Cn4cncn4)cc3=O)C2)cs1
- cytotoxicity at 10 µM: 3.75%

Structure (SMILES): CN(Cc1cccnc1)Cc1cncc2c1CCN(c1ccccn1)C2
- cytotoxicity at 10 µM: -108%

Structure (SMILES): c1cncc(OCc2n[nH]c3c2CN(Cc2cccs2)C3)c1
- cytotoxicity at 10 µM: -113%

Structure (SMILES): O[C@@H]1CC(CNCC2CC2)(COc2cccnc2)C[C@@H]1O (stereo partly drawn)
- cytotoxicity at 10 µM: -2.64%

Structure (SMILES): CCN(CC)S(=O)(=O)N1C[C@H]2CC[C@@H](C1)N(Cc1cscn1)C2=O
- cytotoxicity at 10 µM: -21.1%
